Hits are enriched below; roughly 2.6% of the tested compounds scored in any of these assays.
RAD52 anneal inh: RAD52 DNA annealing inhibitors, primary screen, biochemical, FRET, single point, set 2; AID 651710, 2012; inhibition, % at 18.7 µM; 360,000 compounds, 0.46% hits; recombinant RAD52 DNA annealing, FRET fluorescence; DNA repair protein RAD52 homolog (Homo sapiens), P43351;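 active means every replicate showing at least 50% inhibition; inconclusive means mean inhibition at least 50% but not in every replicate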
MLL AF4-AF9 inh: inhibitors of AF4 peptide binding to AF9, primary screen, biochemical, AlphaScreen, biotin-AF4 peptide, FLAG-AF9, single point; Protein AF-9 (Homo sapiens), P42568; inhibition, % at 10 µM; 350,000 compounds, 0.47% hits;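 active means every replicate reaching a set inhibition limit, whatever the replicate mean, cut at about 25% in these data; inconclusive means mean inhibition reaches that limit but some replicates miss it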;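 further: 0% = plate neutral control median and 100% = total signal loss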
RAD54 inh: inhibitors of human RAD54 branch migration, primary screen, biochemical, fluorescence, single point | DNA repair and recombination protein RAD54-like (Homo sapiens), Q92698 | RAD54 Holliday junction branch migration, FAM/BHQ fluorescence | inhibition, % at 10.4 µM | 360,000 compounds, 0.14% hits;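 active means mean normalized replicate activity at least 40 and at least half of replicates scoring 40 or more; inconclusive means only one of the two criteria met; inactive means mean below 40 and under half of replicates reaching 40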;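 further: 0% = median of neutral control wells and 100% = median of positive control wells; inhibitors cause a drop in the FAM fluorescence signal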
rRNA inh HTS: reduced GFP signal of wild-type E. coli, primary screen, bacterial rRNA inhibitor project, GFP/RFP fluorescence, OD600, single point | E. coli WT GFP vs humanized-ribosome RFP mutants, 24 h; stronger effect = lower value; DMSO median 0, no signal -100 | GFP signal change (wild-type ribosome), % (no concentration beside the values) | 350,000 compounds, 1.6% hits;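 active means significant combined selectivity score with lowered wild-type GFP, culture density cut under 30%, mutant RFP and density less affected; inactive means any of these conditions unmet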
GSIS activator: GLuc luminescence reporter in INS-1E cells, primary screen for activators of glucose-dependent secretion of insulin; 370,000 compounds, 0.61% hits; activation, % at 16.6 µM; AID 743287, 2014; INS-1E GLuc reporter insulin secretion, 2-3 h;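 active means lowest replicate activation of at least 40%, so every replicate reaches that level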;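 further: 0% = median of neutral control wells and 100% = median of IBMX positive control wells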
E-selectin induc: E-selectin induction in HUVECs, primary screen, imaging, HUVEC, immunofluorescence imaging, single point | 260,000 compounds, 0.37% hits | normalized: neutral wells 0, TNF-alpha wells 100 | P16581 | activation, % at 7.58 µM | AID 686992, 2013;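 active means mean E-selectin-positive cell signal at least 10% of the positive control, reached in at least 60% of replicates, without over 20% cell loss; inconclusive means no rule given, readout overlaps actives, possibly toxicity-flagged; inactive means the rest, including those meeting only one limit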
Target sequence (P16581 whole entry, looked up): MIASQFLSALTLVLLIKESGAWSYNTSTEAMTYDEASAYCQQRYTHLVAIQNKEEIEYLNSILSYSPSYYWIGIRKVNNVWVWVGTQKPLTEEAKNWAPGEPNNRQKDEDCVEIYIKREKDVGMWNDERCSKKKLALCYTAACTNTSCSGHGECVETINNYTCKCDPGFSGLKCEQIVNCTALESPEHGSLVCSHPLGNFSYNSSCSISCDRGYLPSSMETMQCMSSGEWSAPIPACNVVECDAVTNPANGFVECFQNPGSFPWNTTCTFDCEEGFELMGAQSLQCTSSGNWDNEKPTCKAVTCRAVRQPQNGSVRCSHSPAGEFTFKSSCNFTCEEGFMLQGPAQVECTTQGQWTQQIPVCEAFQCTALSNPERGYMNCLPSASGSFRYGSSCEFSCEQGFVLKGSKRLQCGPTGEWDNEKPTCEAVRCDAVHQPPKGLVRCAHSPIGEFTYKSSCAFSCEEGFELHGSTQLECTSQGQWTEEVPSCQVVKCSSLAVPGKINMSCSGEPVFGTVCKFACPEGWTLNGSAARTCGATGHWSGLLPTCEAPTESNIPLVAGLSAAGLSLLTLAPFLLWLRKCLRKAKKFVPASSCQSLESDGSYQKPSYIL
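Assay system: HUVEC, human umbilical vein endothelial cells / Amount: 3,000 HUVEC/well / Controls: TNF-alpha positive control, DMSO neutral control / Compound dosing: single concentration / Medium: EGM-2 over gelatin coat / Evaluation: percent E-selectin-positive cells / Signal: immunofluorescence imaging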
Starred values were filed as active, the others as inactive; ? = inconclusive; nt = not tested or not shown; ! = a repeat was not active.

SMILES	RAD52 anneal inh	MLL AF4-AF9 inh	RAD54 inh	rRNA inh HTS	GSIS activator	E-selectin induc
O=[N+]([O-])c1cc(S(=O)(=O)O)cc([N+](=O)[O-])c1NN(c1ccccc1)c1ccccc1	-17	1	-7	-1	nt	56*
C=CCn1c(N2CCCCCC2)nc2c1c(=O)n(C)c(=O)n2C	nt	2	3	nt	nt	nt
COc1cccc(CN2C[C@@H]3N[C@H](C2)C3c2ccc(-c3ccccc3F)cc2)c1 (some centres undefined)	64*!	11	nt	-60	9	0
C[C@H]1CN([C@@H](C)CO)C(=O)c2cc(N(C)C)ccc2O[C@H]1CN(C)C(=O)NC1CCCCC1	-10	0	6	4	10	-2
CCc1cc2c(N3CCN(C(=O)c4ccco4)CC3)ncnc2s1	-9	0	4	-30*	-6	4
COC(=O)c1ccccc1NCc1cc(=O)oc2cc(O)c(O)cc12	-18	0	7	-22*	3	1
COc1ccc2c3c(n(C)c2c1)[C@H](CO)N(Cc1ccc(Cl)cc1)CC31CN(CC2CC2)C1	nt	-1	nt	-5	-15	0
Cc1ccc(-c2ccc(C(=O)O)o2)cc1Cl	-12	27*	13	-5	29	-2
Cc1nc2c(-c3ccc(F)cc3)c(C)[nH]n2c(=O)c1Cl	-7	4	7	-23*	-1	nt
CCOC(=O)N1CCN(C(=O)COc2cccc3c2CCN(Cc2cccc(C)c2)C3=O)CC1	-1	-2	nt	-25*	-37	0
CCOC(=O)c1c(NC(=O)c2ccoc2C)sc(C(=O)N(C)C)c1C	nt	nt	-3	nt	47*	nt
O=C(NC(O)C(=O)c1ccccc1)c1ccccn1 (centres undefined)	-6	0	-8	2	-10	50*
COc1ccc2c3c([nH]c2c1)[C@H](CO)N(CC1CC1)CC31CCN(C(=O)c2ccc(F)cc2)CC1	-67	-1	nt	-2	2	0
C[C@@H]1CCCCO[C@@H](CN(C)CC2CCCCC2)[C@H](C)CN([C@@H](C)CO)C(=O)c2cc(NC(=O)Nc3ccc4c(c3)OCO4)ccc2O1	15	-14	-2	-1	18	0
N#Cc1ccc(-c2ccc3c(c2)[C@H]2[C@H](CCN2S(=O)(=O)c2ccccc2F)[C@H](CO)N3)cc1	nt	nt	2	-29	8	-1
Nc1ccc(S(=O)(=O)Nc2nccc(/C=C/c3cccc(Br)c3)n2)cc1	-15	-1	-5	4	-2	0
CC(C)NC(=O)Nc1ccc2c(c1)CC(=O)N([C@@H](C)CO)C[C@H](C)[C@@H](CN(C)Cc1ccc(C(=O)O)cc1)O2	-1	-2	-2	0	4	37*
COc1ccc(NC(=O)Nc2cccc3c2O[C@@H](CN(C)C(=O)NC2CCCCC2)[C@H](C)CN([C@@H](C)CO)C3=O)cc1	0	-3	3	-4	-5	2
Cc1ccc(C)c(NC(=O)CSc2c(C)n[nH]c2C)c1	-10	-2	-8	-55*	-13	3
O=C(Cn1ncc(Cl)c(Cl)c1=O)Nc1ccc2c(c1)OCO2	-6	-5	0	2	-5	nt
O=C(C1CCCCC1)N1C[C@H]2[C@@H](c3ccccc31)[C@H](CO)N2C(=O)c1ccccc1F	-4	0	6	0	3	0
CC(=O)N1CCN=C1SCc1ccccc1	-14	-3	7	2	3	0
C[C@@H]1CN([C@@H](C)CO)C(=O)c2cc(C#CCN(C)C)cnc2O[C@@H]1CN(C)Cc1ccc(-c2ccccc2)cc1	-8	23	-7	5	2	0
c1ccc(-c2cn(-c3ccccc3)c3[n+]2CCS3)cc1	-1	-1	-3	-10	-52	3
C[C@@H]1CCCCO[C@@H](CN(C)C(=O)Nc2ccc(F)cc2)[C@@H](C)CN([C@@H](C)CO)C(=O)c2cc(NC(=O)NC3CCCCC3)ccc2O1	nt	nt	nt	2	4	1
SMILES	RAD52 anneal inh	MLL AF4-AF9 inh	RAD54 inh	rRNA inh HTS	GSIS activator	E-selectin induc
O=C(CC1CC1)N1CC(=O)N2[C@H](CO)[C@H](c3ccc(C#Cc4cccc(F)c4)cc3)[C@@H]2C1	-5	-5	nt	-40	-20	0
CCC(=O)N[C@H]1CC[C@H](CCNS(=O)(=O)c2ccc(Cl)cc2)O[C@@H]1CO	4	-1	-2	-9	-10	1
CN(C)CC#Cc1ccc([C@@H]2[C@@H](CO)N3CCCCN(C(=O)Nc4ccccc4F)C[C@H]23)cc1	54*	4	-13	2	-4	0
COc1ccc(N2CCN(S(=O)(=O)c3ccc(OC)cc3)CC2)cc1	-9	3	12	3	-4	nt
COc1ccccc1NC(=O)N1CC[C@H]2[C@@H]1c1cc(-c3ccc(F)cc3)ccc1N(C)[C@H]2CO	-10	1	1	2	6	0
C[C@@H]1CN([C@H](C)CO)C(=O)c2cc(NC(=O)CCC(F)(F)F)ccc2O[C@@H](C)CCCCO[C@@H]1CN(C)CC1CCCCC1	nt	nt	4	2	-5	-1
CN(C)c1ccc(NC(=O)C2C3C=CC(C3)C2C(=O)O)cc1 (centres undefined)	58*	29*	16	1	-16	1
COc1ccc(CNC(=S)Nc2ccc3nc(N4CCN(C)CC4)cc(C)c3c2)cc1	47	26*	41	-9	-3	nt
Cc1ccccc1CN1CCN(S(=O)(=O)c2ccc(Cl)s2)CC1	-3	-1	-1	-6	-12	290*

Screening data deposited in PubChem by Broad Institute.
